Paper PMC10330157 (Clinical cancer research : an official journal of the …, 2023)
“Also recorded” adds a separate entry of the source.

Columns and labels:
[1] = Clinical plasma pharmacokinetics; format: in vivo, human
How it was run: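 Oral test compound was given once daily at doses of 20 to 1,200 mg. Plasma levels were measured by LC-MS/MS (LLOQ 5 ng/mL). Cmax, AUC0-24h and accumulation ratio came from noncompartmental analysis.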

[2] = Phase 1 first-in-human trial: safety and tolerability; format: in vivo
How it was run: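 In an open-label, non-randomized dose escalation, the test compound was given orally once daily for 28-day cycles at 20–1,200 mg. Cohorts started as single patients, with intrapatient escalation allowed. The primary endpoints were DLT and MTD. Patients were hospitalized during ramp-up, with oral antihyperuricemic agents and hydration ≥ 72 h before the first dose plus IV hydration. AEs were counted once per patient. The safety population was all patients receiving ≥ 1 dose, analysed descriptively.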

[3] = system: patients with other hematologic malignancies (NHL, MM, myeloid malignancy, HCL, Castleman disease); test: Phase 1 trial: antitumor response in patients without CLL/SLL; format: in vivo, human
How it was run: (§1)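 Patients took the oral test compound once daily in 28-day cycles. Disease was assessed at baseline and then every 8 weeks from Cycle 3, using disease-specific scans, bone marrow biopsy/aspirate and hematologic and biochemical labs. MRD was checked in peripheral blood in patients reaching CR. ORR was reported with 95% CI, and missing data were not imputed.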

patients with CLL/SLL = test: Absolute lymphocyte count; format: in vivo, human; details: for Mean decrease in ALC: 23 patients with CLL/SLL
How it was run: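 Adults with R/R CLL/SLL took the test compound orally once daily in 28-day cycles. ALC was tracked from ramp-up D1 to C1D1 and to C2D1. A subset with baseline mean ALC > 25 × 10³/μL was evaluated separately.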

[4] = system: patients with relapsed or refractory CLL/SLL; test: Phase 1 trial: antitumor response in patients with R/R CLL/SLL; format: in vivo, human
How it was run: as §1

[5] = cited from earlier work
[6] = single oral administration, 50 mg, 1 subject
[7] = single oral administration, 100 mg, 1 subject
[8] = single oral administration, 200 mg, 2 subjects, Mean ± SD
[9] = single oral administration, 400 mg, 8 subjects, Mean ± SD
[10] = single oral administration, 600 mg, 7 subjects, Mean ± SD
[11] = single oral administration, 800 mg, 7 subjects, Mean ± SD
[12] = single oral administration, 1,000 mg, 6 subjects, Mean ± SD
[13] = single oral administration, 1,200 mg, 6 subjects, Mean ± SD
[14] = Castleman disease, evaluable n = 1
[15] = Myeloid malignancy (AML, MDS), evaluable n = 2
[16] = Non-CLL/SLL overall, evaluable n = 28

## O=C(NS(=O)(=O)c1ccc(NC[C@H]2COCCO2)c([N+](=O)[O-])c1)c1ccc(N2CCN(CC3=C(c4ccc(Cl)cc4)CC4(CCC4)CC3)CC2)cc1Oc1cnc2[nH]ccc2c1 [lisaftoclax]
[1]; 400 mg
  Steady-state mean (CV%) AUC0-24h: 10,130 (40%) ng•h/mL
  Steady-state mean (CV%) Cmax: 981 (43%) ng/mL
[1]; multiple oral daily dosing
  Accumulation ratio: approximately 1
[1]; [6]
  AUC0-24: 261 ng·h/mL
  Cmax: 39.1 ng/mL
  T1/2: 2.84 h
  Tmax: 3 h
[1]; [7]
  AUC0-24: 1800 ng·h/mL
  Cmax: 229 ng/mL
  T1/2: 3.85 h
  Tmax: 6 h
[1]; [8]
  AUC0-24: 2410 ± 370 ng·h/mL
  Cmax: 294 ± 4 ng/mL
  T1/2: 3.84 ± 0.16 h
[1]; single oral administration, 200 mg, 2 subjects, Median (range)
  Tmax: 4 (4~4) h
[1]; [9]
  AUC0-24: 6850 ± 2910 ng·h/mL
  Cmax: 822 ± 334 ng/mL
  T1/2: 4.43 ± 0.57 h
[1]; single oral administration, 400 mg, 8 subjects, Median (range)
  Tmax: 6 (4~8) h
[1]; [10]
  AUC0-24: 7810 ± 2840 ng·h/mL
  Cmax: 761 ± 298 ng/mL
  T1/2: 4.68 ± 1.03 h
[1]; single oral administration, 600 mg, 7 subjects, Median (range)
  Tmax: 6 (4~8) h
[1]; [11]
  AUC0-24: 7250 ± 2240 ng·h/mL
  Cmax: 982 ± 384 ng/mL
  T1/2: 4.34 ± 0.53 h
[1]; single oral administration, 800 mg, 7 subjects, Median (range)
  Tmax: 4 (4~6) h
[1]; [12]
  AUC0-24: 18300 ± 13100 ng·h/mL
  Cmax: 1690 ± 1220 ng/mL
  T1/2: 6.10 ± 1.52 h
[1]; single oral administration, 1,000 mg, 6 subjects, Median (range)
  Tmax: 8 (6~8) h
[1]; [13]
  AUC0-24: 12300 ± 4820 ng·h/mL
  Cmax: 1200 ± 480 ng/mL
  T1/2: 4.86 ± 1.01 h
[1]; single oral administration, 1,200 mg, 6 subjects, Median (range)
  Tmax: 6 (3~8) h
[2]; 23 patients with CLL/SLL
  Grade 3 or 4 treatment-emergent increased lipase, patients: 13.0%
  Grade 3 or 4 treatment-emergent neutropenia, patients: 26.1%
  Treatment-related neutropenia, patients: 26.1%
[2]; N = 52, Grade 3/4
  Anemia, treatment-emergent adverse event: 5 (9.6) no. (%)
  Constipation, treatment-emergent adverse event: 1 (1.9) no. (%)
  Diarrhea, treatment-emergent adverse event: 1 (1.9) no. (%)
  Fatigue, treatment-emergent adverse event: 1 (1.9) no. (%)
  Headache, treatment-emergent adverse event: 2 (3.8) no. (%)
  Hypokalemia, treatment-emergent adverse event: 1 (1.9) no. (%)
  Nausea, treatment-emergent adverse event: 2 (3.8) no. (%)
  Neutropenia, treatment-emergent adverse event: 11 (21.2) no. (%)
  Peripheral edema, treatment-emergent adverse event: 2 (3.8) no. (%)
  Thrombocytopenia, treatment-emergent adverse event: 7 (13.5) no. (%)
[2]; N = 52, any grade
  Anemia, treatment-emergent adverse event: 15 (28.8) no. (%)
  Arthralgia, treatment-emergent adverse event: 8 (15.4) no. (%)
  Constipation, treatment-emergent adverse event: 13 (25.0) no. (%)
  Diarrhea, treatment-emergent adverse event: 25 (48.1) no. (%)
  Fatigue, treatment-emergent adverse event: 18 (34.6) no. (%)
  Headache, treatment-emergent adverse event: 11 (21.2) no. (%)
  Hypokalemia, treatment-emergent adverse event: 9 (17.3) no. (%)
  Nausea, treatment-emergent adverse event: 16 (30.8) no. (%)
  Neutropenia, treatment-emergent adverse event: 14 (26.9) no. (%)
  Peripheral edema, treatment-emergent adverse event: 9 (17.3) no. (%)
  Thrombocytopenia, treatment-emergent adverse event: 15 (28.8) no. (%)
  Vomiting, treatment-emergent adverse event: 12 (23.1) no. (%)
[2]; daily dose ramp-up, doses up to 1,200 mg
  Tumor lysis syndrome (TLS), clinical or laboratory: no evidence of tumor lysis syndrome; also recorded: no evidence of clinical or laboratory TLS; also recorded: no patient with CLL/SLL in this study has experienced TLS; also recorded: no clinical or laboratory evidence of TLS
[2]; doses of up to 1,200 mg
  Dose-limiting toxicity (DLT): not reached; also recorded: no dose-limiting toxicities
[2]; in contrast to navitoclax
  Changes in platelet counts: did not elicit clinically significant changes in platelet counts
[2]; in vivo
  Neutropenic sequelae, such as fever and infection: not observed
[2]; oral once daily, 20 mg to 1,200 mg, 52 patients
  Maximum tolerated dose (MTD): not reached
[3]; 28 evaluable patients without CLL/SLL
  Clinical benefit, patients: 50.0%
[3]; [14]
  Best response MR: 0 (0) no. (%)
  Best response PD: 0 (0) no. (%)
  Best response PR: 0 (0) no. (%)
  Best response SD: 1 (100.0) no. (%)
  Clinical benefit rate: 1 (100.0) no. (%)
  ORR: 0 (0) no. (%)
[3]; HCL, evaluable n = 1
  Best response MR: 0 (0) no. (%)
  Best response PD: 0 (0) no. (%)
  Best response PR: 0 (0) no. (%)
  Best response SD: 1 (100.0) no. (%)
  Clinical benefit rate: 1 (100.0) no. (%)
  ORR: 0 (0) no. (%)
[3]; MM, evaluable n = 11
  Best response PD: 7 (63.6) no. (%)
  Best response SD: 2 (18.2) no. (%)
  Clinical benefit rate: 4 (36.4) no. (%)
  ORR: 1 (9.1) no. (%)
[3]; [15]
  Best response MR: 0 (0) no. (%)
  Best response PD: 2 (100.0) no. (%)
  Best response PR: 0 (0) no. (%)
  Best response SD: 0 (0) no. (%)
  Clinical benefit rate: 0 (0) no. (%)
  ORR: 0 (0) no. (%)
[3]; NHL, evaluable n = 13
  Best response PD: 5 (38.5) no. (%)
  Best response PR: 0 (0) no. (%)
  Best response SD: 7 (53.8) no. (%)
  Clinical benefit rate: 8 (61.5) no. (%)
  ORR: 0 (0) no. (%)
[3]; [16]
  Best response MR: 2 (7.1) no. (%)
  Best response PD: 14 (50.0) no. (%)
  Best response PR: 1 (3.6) no. (%)
  Best response SD: 11 (39.3) no. (%)
  Clinical benefit rate: 14 (50.0) no. (%)
  ORR: 1 (3.6) no. (%)
Patients with CLL/SLL; 5 patients with higher risk of TLS
  Median time to 50% ALC reduction: 3 (range, 2-4) days
Patients with CLL/SLL; from ramp-up D1 to C1D1
  Mean decrease in ALC: 69.4%
Patients with CLL/SLL; from ramp-up Day 1 to C2D1 (completion of first cycle)
  Mean decrease in ALC: 92.8%
[4]; 4 out of 5 evaluable patients
  ORR in patients with BTKi-intolerant disease: 80.0%
[4]; CLL/SLL, evaluable n = 22
  Best response MR: 0 (0) no. (%)
  Best response PD: 0 (0) no. (%)
  Best response PR: 14 (63.6) no. (%)
  Best response SD: 8 (36.4) no. (%)
  ORR: 14 (63.6) no. (%)
[4]; CLL/SLL, 2/3
  PR (ORR) in patients with del(17p)/TP53 mutation: 66.7%
[4]; CLL/SLL, 8/10
  PR in patients with IGHV unmutated: 80.0%
[4]; CLL/SLL, 9 of 21 patients
  Patients with ≥ 70% reductions in nodal and/or splenic size: 42.9%
[4]; after 2 cycles of treatment
  Patients achieving PR among 4 patients who relapsed to prior BTKi: 1 patient
[4]; all patients
  Complete response (CR): No patient experienced a CR
[4]; patients with R/R CLL/SLL
  Median time to response: 2 (range, 2-8) cycles

## CC1(C)CCC(CN2CCN(c3ccc(C(=O)NS(=O)(=O)c4ccc(NCC5CCOCC5)c([N+](=O)[O-])c4)c(Oc4cnc5[nH]ccc5c4)c3)CC2)=C(c2ccc(Cl)cc2)C1 [venetoclax]
[5]
  Patients with grade 3/4 neutropenia who may require G-CSF support or dose reductions: ~ 75%
  Recipients experiencing infection: 72%
[5]; real-world-evidence studies
  Grade ≥ 2 diarrhea, recipients: up to 18%
  Grade ≥ 3 neutropenia, recipients: up to 47%
  Grade ≥ 3 neutropenic fever, recipients: up to 13%
  Grade ≥ 3 thrombocytopenia, recipients: up to 36%
  TLS, recipients: up to 13.4%
